In ChEMBL document CHEMBL1128705, “[[[(Thienylcarbonyl)alkyl]oxy]phenyl]- and [[[(pyrrylcarbonyl)alkyl]oxy]phenyl]oxazoline derivatives with potent and selective antihuman rhinovirus activity” (J Med Chem, 1995):
In brackets after ≈: the same amount, converted by molar mass.

Legend:
Human rhinovirus sp. [1] = assay: In vitro concentration which inhibits 80% of serotypes tested; assay type: functional
How it was run: (§1)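 CPE-inhibition MTT assay in HeLa-Ohio cells (30 mM MgCl2, 15 µg/mL DEAE-dextran, 2% FCS), infected at 200–2000 PFU/monolayer and incubated at 33 °C. MIC80 is the concentration inhibiting 80% of the serotypes tested.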

HeLa [2] = assay: In vitro concentration required to achieve 50% protection of HeLa cells from HRV-2 induced cytopathic effect; assay type: functional, cell-based; conditions: Homo sapiens
How it was run: (§2)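 HeLa-Ohio cells (20 000/well) are seeded in D-MEM with 2% FCS, 30 mM MgCl2 and 15 µg/mL DEAE-dextran, then grown overnight at 37 °C, 5% CO2, to a subconfluent monolayer. Compound dilutions (from 200× DMSO stocks) are added with HRV at 200–2000 PFU/monolayer, dosed to give full CPE in 72 h. Plates are held at 33 °C and viability is read by MTT. EC50 is the concentration giving 50% protection.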

HeLa [3] = assay: In vitro concentration required to reduce the viability of mock-infected HeLa cells by 50%; assay type: functional; conditions: Homo sapiens
How it was run: (§3)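 Cytotoxicity run alongside the antiviral assay on mock-infected HeLa-Ohio cells. Compounds are taken from 200× DMSO stocks and serially diluted in maintenance medium. Cells are incubated 72 h at 37 °C and viability is read by MTT. CC50 is the concentration that reduces viability by 50%.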

Human rhinovirus sp. [4] = assay: In vitro concentration required to achieve 50% protection of HeLa cells from HRV-14 induced cytopathic effect; assay type: functional, organism-based; how it was run: as §2
Human rhinovirus sp. [5] = assay: Compound concentration which inhibits 80% of serotypes tested, was reported.; assay type: functional; how it was run: as §1
HeLa [6] = assay: Compound concentration required to reduce the viability of mock-infected HeLa cells by 50%, was reported.; assay type: functional; conditions: Homo sapiens; how it was run: as §3
HeLa [7] = assay: In vitro concentration required to reduce the viability of mock-infected HeLa cells by 50%, was reported.; assay type: functional; conditions: Homo sapiens; how it was run: as §3

| SMILES | MIC80 (Human rhinovirus sp. [1]) | EC50 (HeLa [2]) | CC50 (HeLa [3]) | EC50 (Human rhinovirus sp. [4]) | MIC80 (Human rhinovirus sp. [5]) | CC50 (HeLa [6]) | CC50 (HeLa [7]) |
| --- | --- | --- | --- | --- | --- | --- | --- |
| O=C(CCCCOc1ccc(C2=NCCO2)cc1)c1ccc(Cl)s1 | > 27.1 µM | 0.81 µM | > 271 µM | 0.13 µM |  |  |  |
| O=C(O)c1ccc(OCCCCC(=O)c2ccc(Cl)s2)cc1 | > 29.5 µM | > 29.5 µM | > 295 µM | > 29.5 µM |  |  |  |
| CCOC(=O)c1ccc(OCCCCC(=O)c2cc(C)cs2)cc1 |  | 2.89 µM | > 289 µM | 5.78 µM |  |  |  |
| Cc1ccsc1C(=O)CCCCOc1ccc(C(=O)O)cc1 | > 31.4 µM | > 31.4 µM | > 314 µM | > 31.4 µM |  |  |  |
| CCOC(=O)c1ccc(OCCCCC(=O)c2cc(C=O)n(C)c2)cc1 |  | 0.67 µM |  | 1.96 µM | 8.4 µM (≈ 3 µg/mL) | 56 µM |  |
| CCOC(=O)c1ccc(OCCCCCc2ccc(C)s2)cc1 | 14.3 µM (≈ 4.76 µg/mL) | 1.59 µM | 301 µM | 7.16 µM |  |  |  |
| Cn1cc(C(=O)CCCCOc2ccc(C3=NCCO3)cc2)cc1C=O |  | > 28.2 µM |  | > 28.2 µM | > 28.2 µM | > 282 µM |  |
| CCOC(=O)c1ccc(OCCCCC(=O)c2cc(C)[nH]c2C)cc1 | > 29 µM | 1.17 µM | 204 µM | 18.9 µM |  |  |  |
| c1ccn(CCCCCOc2ccc(C3=NCCO3)cc2)c1 | 15.9 µM (≈ 4.75 µg/mL) | 1.43 µM | 159 µM | > 31.9 µM |  |  |  |
| Cc1cc(CCCCCCCOc2ccc(C3=NCCO3)cc2)on1 [DISOXARIL] |  | 2.35 µM |  | 1.76 µM | 3.51 µM (≈ 1.2 µg/mL) | 37 µM |  |
| Cn1cc(C(=O)CCCCOc2ccc(C(=O)O)cc2)cc1C=O |  | > 30.9 µM |  | > 30.9 µM | > 30.9 µM | > 303 µM |  |
| c1cc(C2=NCCO2)ccc1OCCCCCN1CCCC1 | > 33.1 µM | > 33.1 µM | 165 µM | > 33.1 µM |  |  |  |
| CCOC(=O)c1ccc(OCCCCC(=O)c2cc(C)n(C)c2C)cc1 | > 28 µM | 2.28 µM | 56 µM | 16.8 µM |  |  |  |
| Cc1ccc(C(=O)CCCCOc2ccc(C(=O)O)cc2)s1 | > 31.4 µM | > 31.4 µM | > 314 µM | > 31.4 µM |  |  |  |
| Cc1csc(C(=O)CCCCOc2ccc(C3=NCCO3)cc2)c1 | 14.6 µM (≈ 5.01 µg/mL) | 2.91 µM | 73 µM | 0.87 µM |  |  |  |
| O=C(CCCCOc1ccc(C2=NCCO2)cc1)c1ccc[nH]1 | > 32 µM | 3.2 µM | > 320 µM | 8.01 µM |  |  |  |
| CCOC(=O)c1ccc(OCCCCC(=O)c2ccc(Cl)s2)cc1 | 2.18 µM (≈ 0.8 µg/mL) | 0.08 µM | 273 µM | 0.54 µM |  |  |  |

| SMILES | MIC80 (Human rhinovirus sp. [1]) | EC50 (HeLa [2]) | CC50 (HeLa [3]) | EC50 (Human rhinovirus sp. [4]) | MIC80 (Human rhinovirus sp. [5]) | CC50 (HeLa [6]) | CC50 (HeLa [7]) |
| --- | --- | --- | --- | --- | --- | --- | --- |
| CCOC(=O)c1ccc(OCCCCCc2ccc(Cl)s2)cc1 | 18.3 µM (≈ 6.45 µg/mL) | 1.84 µM | > 284 µM | 9.15 µM |  |  |  |
| Cc1ccc(CCCCCOc2ccc(C3=NCCO3)cc2)s1 | > 30.4 µM | 2.58 µM | > 303 µM | 11.5 µM |  |  |  |
| CCOC(=O)c1ccc(OCCCC(=O)c2ccc(C)s2)cc1 | > 30.1 µM | 10.6 µM | > 301 µM | > 30.1 µM |  |  |  |
| CCOC(=O)c1ccc(OCCCCC(=O)c2ccc(C)s2)cc1 | 2.31 µM (≈ 0.8 µg/mL) | 0.06 µM | > 289 µM | 0.29 µM |  |  |  |
| Cc1csc(C(=O)CCCCOc2ccc(C(=O)O)cc2)c1 | > 31.4 µM | > 31.4 µM | > 314 µM | > 31.4 µM |  |  |  |
| O=C(CCCCOc1ccc(C2=NCCO2)cc1)c1cc[nH]c1 | > 32 µM | > 32 µM | > 320 µM | > 32 µM |  |  |  |
| CCOC(=O)c1ccc(OCCCCC(=O)c2cc[nH]c2)cc1 | 19.5 µM (≈ 6.14 µg/mL) | 11 µM | > 317 µM | 13.3 µM |  |  |  |
| Cc1ccc(C(=O)CCCCOc2ccc(C(=O)NCCO)cc2)o1 | > 30.6 µM | > 30.6 µM | > 305 µM | > 30.6 µM |  |  |  |
| CCOC(=O)c1ccc(OCCCCC(=O)c2ccc(C)o2)cc1 |  | 0.91 µM | 65 µM | 2.42 µM |  |  |  |
| Cn1cccc1C(=O)CCCCOc1ccc(C2=NCCO2)cc1 | > 30.7 µM | > 30.7 µM |  | 3.68 µM |  |  | > 306 µM |
| Cc1cc(C(=O)CCCCOc2ccc(C3=NCCO3)cc2)c(C)n1C | > 28.2 µM | > 28.2 µM | 141 µM | 11.3 µM |  |  |  |
| Cc1ccc(C(=O)CCCCOc2ccc(C3=NCCO3)cc2)s1 | 9.04 µM (≈ 3.1 µg/mL) | 1.31 µM | 146 µM | 0.14 µM |  |  |  |
| Cc1ccc(C(=O)CCCOc2ccc(C3=NCCO3)cc2)s1 | > 30.3 µM | 15.2 µM |  | 22.7 µM |  |  |  |
| Cc1cc(C(=O)CCCCOc2ccc(C3=NCCO3)cc2)c(C)[nH]1 | > 29.4 µM | > 29.4 µM | 205 µM | > 29.4 µM |  |  |  |
| Cc1ccsc1C(=O)CCCCOc1ccc(C2=NCCO2)cc1 | > 29.1 µM | 29.2 µM | 291 µM | 1.46 µM |  |  |  |
| CCOC(=O)c1ccc(OCCCCC(=O)c2sccc2C)cc1 | 20.8 µM (≈ 7.21 µg/mL) | 6.94 µM | 202 µM | > 28.9 µM |  |  |  |
| Clc1ccc(CCCCCOc2ccc(C3=NCCO3)cc2)s1 | 21.4 µM (≈ 7.5 µg/mL) | 2.57 µM | 71 µM | 2.85 µM |  |  |  |
